Source: ChEMBL document CHEMBL1139231 (J Med Chem, 2007)
Activity calls are given as the source filed them. The rule behind the calls is not given here.

Experiments:
[1] = target: T1, Sodium-dependent serotonin transporter (Homo sapiens, UniProt P31645); assay: Inhibition of [3H]5-HT uptake into human SERT expressing HEK293 cells; format: cell-based
How it was run: (§1)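 Intact HEK293 cells stably expressing human SERT or DAT, scraped and triturated, preincubated with drug 10 min at 25 °C in Krebs-HEPES pH 7.4; [3H]5-HT or [3H]DA (20 nM final) added for 10 min; filtration, scintillation counting. Nonspecific: 5 µM imipramine (SERT) or 5 µM mazindol (DAT). Triplicate points, ≥3 experiments.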

[2] = target: T1, Sodium-dependent serotonin transporter; assay: Displacement of [125I]RTI-55 from human SERT expressing HEK293 cells; format: cell-based
How it was run: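 Membranes from HEK293 cells stably expressing human DAT or SERT (lysed in hypotonic HEPES/EDTA, pelleted, resuspended in 0.32 M sucrose) preincubated with drug 10 min at rt, then [125I]RTI-55 added; 90 min rt in dark; filtration, scintillation counting. Krebs-HEPES buffer pH 7.4. Nonspecific: 5 µM mazindol (DAT) or 5 µM imipramine (SERT). Duplicate points, ≥3 experiments.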

[3] = target: T2, Sodium-dependent noradrenaline transporter (Homo sapiens, UniProt P23975); assay: Displacement of [125I]RTI-55 from human NET expressing HEK293 cells; format: cell-based
[4] = target: T3, Sodium-dependent dopamine transporter (Homo sapiens, UniProt Q01959); assay: Inhibition of [3H]DA uptake at human DAT expressing HEK293 cells; format: cell-based; how it was run: as §1
[5] = target: T2, Sodium-dependent noradrenaline transporter; assay: Inhibition of [3H]NE uptake into human NET expressing HEK293 cells; format: cell-based
[6] = target: T3, Sodium-dependent dopamine transporter; assay: Displacement of [125I]RTI-55 from human DAT expressing HEK293 cells; format: cell-based
Mus musculus = assay: Effect on locomotor activity in Swiss-Webster mouse at 30 mg/kg; format: functional, organism-based; parameters: dose 30 mg/kg
How it was run: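 Nonhabituated male Swiss-Webster mice (Hsd:ND4, 2-3 months), groups of eight, dosed ip (vehicle deionized water) immediately before testing; horizontal photobeam interruptions counted per 10 min over 8 h, one mouse per chamber, starting 2 h after lights on; compared with vehicle, p < 0.05.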

T2 sequence (P23975 whole entry): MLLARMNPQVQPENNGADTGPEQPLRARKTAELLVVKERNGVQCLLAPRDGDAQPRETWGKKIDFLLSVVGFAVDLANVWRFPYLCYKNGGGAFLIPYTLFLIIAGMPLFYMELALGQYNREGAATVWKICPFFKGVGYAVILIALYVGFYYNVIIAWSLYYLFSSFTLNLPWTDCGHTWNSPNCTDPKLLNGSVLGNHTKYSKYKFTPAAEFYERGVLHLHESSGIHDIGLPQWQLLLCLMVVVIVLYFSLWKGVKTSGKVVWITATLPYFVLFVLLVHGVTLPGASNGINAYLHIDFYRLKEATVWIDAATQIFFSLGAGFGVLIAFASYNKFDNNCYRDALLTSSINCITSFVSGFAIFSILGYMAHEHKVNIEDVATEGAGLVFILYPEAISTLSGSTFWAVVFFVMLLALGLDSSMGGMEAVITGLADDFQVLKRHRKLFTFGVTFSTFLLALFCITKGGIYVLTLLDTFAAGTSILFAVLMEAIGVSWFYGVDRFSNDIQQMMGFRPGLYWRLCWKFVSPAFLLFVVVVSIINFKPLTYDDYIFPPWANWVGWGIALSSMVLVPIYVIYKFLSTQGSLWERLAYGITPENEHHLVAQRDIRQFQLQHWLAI
T1 sequence (P31645 whole entry): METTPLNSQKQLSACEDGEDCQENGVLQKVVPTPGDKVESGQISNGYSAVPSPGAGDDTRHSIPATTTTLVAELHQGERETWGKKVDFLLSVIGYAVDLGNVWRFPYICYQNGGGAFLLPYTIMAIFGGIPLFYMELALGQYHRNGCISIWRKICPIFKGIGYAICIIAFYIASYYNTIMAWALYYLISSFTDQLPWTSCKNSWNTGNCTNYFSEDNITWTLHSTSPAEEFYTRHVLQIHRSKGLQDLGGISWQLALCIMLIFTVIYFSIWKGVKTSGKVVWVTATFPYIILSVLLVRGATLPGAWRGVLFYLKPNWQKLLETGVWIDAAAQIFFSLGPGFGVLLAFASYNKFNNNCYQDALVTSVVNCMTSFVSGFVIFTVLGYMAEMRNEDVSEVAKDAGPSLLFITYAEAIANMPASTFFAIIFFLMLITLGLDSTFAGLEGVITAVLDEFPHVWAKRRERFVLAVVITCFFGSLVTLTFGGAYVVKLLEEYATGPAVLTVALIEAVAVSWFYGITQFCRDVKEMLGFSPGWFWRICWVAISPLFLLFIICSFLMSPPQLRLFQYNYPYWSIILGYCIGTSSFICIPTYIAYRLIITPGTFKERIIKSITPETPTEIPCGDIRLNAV
T3 sequence (Q01959 whole entry): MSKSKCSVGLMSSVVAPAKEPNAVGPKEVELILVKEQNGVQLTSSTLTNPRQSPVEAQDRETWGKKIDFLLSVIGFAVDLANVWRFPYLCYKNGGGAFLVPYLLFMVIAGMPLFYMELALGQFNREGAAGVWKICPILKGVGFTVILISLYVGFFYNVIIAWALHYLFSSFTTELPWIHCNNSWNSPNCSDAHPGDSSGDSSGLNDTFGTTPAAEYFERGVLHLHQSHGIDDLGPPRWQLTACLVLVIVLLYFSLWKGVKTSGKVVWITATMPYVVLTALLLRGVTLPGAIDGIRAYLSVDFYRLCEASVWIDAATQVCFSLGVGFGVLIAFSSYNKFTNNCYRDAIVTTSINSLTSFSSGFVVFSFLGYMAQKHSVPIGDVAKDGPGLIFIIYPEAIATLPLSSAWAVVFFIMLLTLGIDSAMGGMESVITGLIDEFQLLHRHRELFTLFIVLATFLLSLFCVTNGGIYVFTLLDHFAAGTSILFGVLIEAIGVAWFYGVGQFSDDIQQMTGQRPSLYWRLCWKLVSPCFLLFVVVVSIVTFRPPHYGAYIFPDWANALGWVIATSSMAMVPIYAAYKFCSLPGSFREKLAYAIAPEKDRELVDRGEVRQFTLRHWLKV

Structure (SMILES)	IC50 [1] [µM]	Ki [2] [µM]	Ki [3] [µM]	IC50 [4] [µM]	IC50 [5] [µM]	Ki [6] [µM]	Activity (Mus musculus)
CCCC(c1ccc(Cl)cc1)C1CCCCN1 (stereo not given)	2.9	2.7	0.2	0.0074	0.05	0.011	
Clc1ccc(C(CCCc2ccccc2)C2CCCCN2)cc1 (stereo in doubt; form 1)	1.6	0.7	0.49	0.29	0.6	0.44	
COc1cccc(C(CC(C)C)C2CCCCN2)c1 (stereo in doubt; form 2)	2.6	3.8	12	0.14	1.4	0.95	
CCCC(c1ccc(Cl)c(Cl)c1)C1CCCCN1 (stereo in doubt; form 1)	0.56	1.8	0.0039	0.0045	0.0081	0.00097	
CC(C)CC(c1cccc(Cl)c1)C1CCCCN1 (stereo in doubt; form 1)	2.1		0.023	0.0028	0.014	0.0037	
CC(C)CC(c1ccc(Cl)cc1)C1CCCCN1 (stereo in doubt; form 1)							Active
CC(c1ccc(Cl)cc1)C1CCCCN1 (stereo in doubt; form 1)	1.9	4.9	0.36	0.022	0.035	0.18	
COC(=O)C(c1ccc(Cl)cc1)C1CCCCN1 (stereo in doubt; form 1)	> 9.8						
CC(C)CC(c1ccc(Cl)cc1)C1CCCCN1 (stereo in doubt; form 2)			4.5	0.38	0.75	0.17	
CC(=O)C(c1ccccc1)C1CCCCN1 (stereo not given)	> 9.7	7.8	2.7	0.19	0.22	0.37	
Clc1ccc(C(CCc2ccccc2)C2CCCCN2)cc1 (stereo not given)	0.21	1.8					
Clc1ccc(C(CCCc2ccccc2)C2CCCCN2)cc1 (stereo in doubt; form 2)	1.2	1.5	1.5	1.4	1.7	2.9	
CCCCC(c1ccc(Cl)c(Cl)c1)C1CCCCN1 (stereo in doubt; form 1)	1.4	1.3	0.012	0.0057	0.027	0.0023	
CC(C)C(c1ccc(Cl)cc1)C1CCCCN1 (stereo not given)		> 10000	> 10000				
CCCCC(c1ccc(Cl)c(Cl)c1)C1CCCCN1 (stereo in doubt; form 2)	0.55	1.1	0.031	0.067	0.063	0.029	
CCCCCC(c1ccc(Cl)cc1)C1CCCCN1 (stereo in doubt; form 2)	1.7	3.6	1.5	0.65	0.86	0.87	
COC(=O)C(c1ccc(Cl)cc1)C1CCCCN1 (stereo in doubt; form 2)	> 10000		> 6.1				
COc1ccc(C(CC(C)C)C2CCCCN2)cc1 (stereo in doubt; form 2)	1.2	0.95	16	0.4	1.6	0.77	

Structure (SMILES)	IC50 [1] [µM]	Ki [2] [µM]	Ki [3] [µM]	IC50 [4] [µM]	IC50 [5] [µM]	Ki [6] [µM]	Activity (Mus musculus)
Clc1ccc(C(Cc2ccccc2)C2CCCCN2)cc1 (stereo not given)					> 8.8		
CC(C)CCC(c1ccc(Cl)cc1)C1CCCCN1 (stereo in doubt; form 1)	7.3	5	0.83	0.014	0.21	0.0036	
CCC(c1ccc(Cl)cc1)C1CCCCN1 (stereo not given)	4.1	4.2	> 9.2	2.8	1.3	1.8	
CCCC(c1ccc(Cl)c(Cl)c1)C1CCCCN1 (stereo in doubt; form 2)	0.18	0.45	0.03	0.088	0.047	0.043	
CC(C)CC(c1ccc(Cl)c(Cl)c1)C1CCCCN1 (stereo in doubt; form 1)	1.1	1.6	0.025	0.0055	0.009	0.001	
CC(C)CC(c1ccc(Cl)c(Cl)c1)C1CCCCN1 (stereo in doubt; form 2)	0.29	0.45	0.12	0.013	0.019	0.031	
CC(C)CC(c1cccc(Cl)c1)C1CCCCN1 (stereo in doubt; form 2)	0.87		0.34	0.088	0.073	0.14	
CCCCCC(c1ccc(Cl)cc1)C1CCCCN1 (stereo in doubt; form 1)	1.5	2.2	0.16	0.045	0.049	0.023	
CC(C)(C)CC(c1ccc(Cl)cc1)C1CCCCN1 (stereo not given)	> 8.3		> 5.5				
CC(c1ccc(Cl)cc1)C1CCCCN1 (stereo in doubt; form 2)	4.7	> 9.1	> 6.3	1.5	3.2	> 3.9	
COc1cccc(C(CC(C)C)C2CCCCN2)c1 (stereo in doubt; form 1)	2.7	4.2	3.8	0.035	0.33	0.022	
COC(=O)C(c1ccccc1)C1CCCCN1 (stereo not given) [METHYLPHENIDATE]	5.1		0.66		0.061		
COc1ccc(C(CC(C)C)C2CCCCN2)cc1 (stereo in doubt; form 1)	3.5	2.8	3.1	0.025	0.41	0.052	
CC(C)CC(c1ccc(C(C)C)cc1)C1CCCCN1 (stereo not given)				> 9.1	> 8.7	> 6.5	
CC(C)CCC(c1ccc(Cl)cc1)C1CCCCN1 (stereo in doubt; form 2)	> 8.3	6.7	12	0.68	3	0.51	
CCC(CC)C(c1ccc(Cl)cc1)C1CCCCN1 (stereo in doubt; form 1)	> 9.4	3.9	0.97	0.24	0.33	0.4	
CCC(CC)C(c1ccc(Cl)cc1)C1CCCCN1 (stereo in doubt; form 2)	> 9.6	4.8	4.3	1.2	3.8	> 5.7	
CC(C)CC(c1ccc(Cl)c(Cl)c1)C1CCCCN1C (stereo not given)					0.028		
